Data as given in publication PMC5600292 (Biochimica et biophysica acta, 2017).
Read-outs that look alike come from different tables or passages of the source.

B1: FXIII V34: full-length recombinant FXIII-A V34 expressed in E. coli (protein, UniProt P00488 1-732, looked up)
chain: MSETSRTAFGGRRAVPPNNSNAAEDDLPTVELQGVVPRGVNLQEFLNVTSVHLFKERWDTNKVDHHTDKYENNKLIVRRGQSFYVQIDFSRPYDPRRDLFRVEYVIGRYPQENKGTYIPVPIVSELQSGKWGAKIVMREDRSVRLSIQSSPKCIVGKFRMYVAVWTPYGVLRTSRNPETDTYILFNPWCEDDAVYLDNEKEREEYVLNDIGVIFYGEVNDIKTRSWSYGQFEDGILDTCLYVMDRAQMDLSGRGNPIKVSRVGSAMVNAKDDEGVLVGSWDNIYAYGVPPSAWTGSVDILLEYRSSENPVRYGQCWVFAGVFNTFLRCLGIPARIVTNYFSAHDNDANLQMDIFLEEDGNVNSKLTKDSVWNYHCWNEAWMTRPDLPVGFGGWQAVDSTPQENSDGMYRCGPASVQAIKHGHVCFQFDAPFVFAEVNSDLIYITAKKDGTHVVENVDATHIGKLIVTKQIGGDGMMDITDTYKFQEGQEEERLALETALMYGAKKPLNTEGVMKSRSNVDMDFEVENAVLGKDFKLSITFRNNSHNRYTITAYLSANITFYTGVPKAEFKKETFDVTLEPLSFKKEAVLIQAGEYMGQLLEQASLHFFVTARINETRDVLAKQKSTVLTIPEIIIKVRGTQVVGSDMTVTVEFTNPLKETLRNVWVHLDGPGVTRPMKKMFREIRPNSTVQWEEVCRPWVSGHRKLIASMSSDSLRHVYGELDVQIQRRPSM
modifications: full-length

What was measured:
[1] = target: T1, human recombinant thrombin wild-type (WT) (Homo sapiens, UniProt P00734); conditions: WT IIa, mean ± SEM, cited from earlier work; for Km / kcat: SEM
[2] = target: human recombinant thrombin W60dA (Homo sapiens, UniProt P00734, W413A); conditions: W60dA IIa, mean ± SEM, cited from earlier work; for Km / kcat: SEM
[3] = system: human recombinant thrombin Y60aA; conditions: cited from earlier work; for Km / kcat / kcat/Km: Y60aA IIa, mean ± SEM; for Km / kcat: SEM; for fold decrease in kcat relative to WT thrombin / fold increase in Km relative to WT thrombin: Y60aA thrombin
[4] = target: T2, human recombinant thrombin L99A (Homo sapiens, UniProt P00734, L459A); conditions: cited from earlier work; for Km / kcat / kcat/Km: L99A IIa, mean ± SEM; for Km / kcat: SEM
[5] = target: T3, human recombinant thrombin I174A (Homo sapiens, UniProt P00734, I542A); conditions: cited from earlier work; for Km / kcat / kcat/Km: I174A IIa, mean ± SEM; for Km / kcat: SEM
[6] = target: human recombinant thrombin W215A (Homo sapiens, UniProt P00734, W590A); conditions: cited from earlier work; for Km / kcat / kcat/Km: W215A IIa, mean ± SEM; for Km / kcat: SEM; for fold reduction of kcat/Km relative to WT thrombin: prior studies
[7] = target: human recombinant thrombin W215A/E217A (WE) (Homo sapiens, UniProt P00734, E592A/W590A); conditions: cited from earlier work; for Km / kcat / kcat/Km: WE (W215A/E217A) IIa, mean ± SEM; for Km / kcat: SEM; for fold decrease in Km relative to WT thrombin: WE thrombin
[8] = target: T1, human recombinant thrombin wild-type (WT); assay: HPLC-based kinetic assay of thrombin-catalyzed hydrolysis of FXIII; type: biochemical; conditions: WT IIa, pH 7.4, 25 °C, average of at least three independent experiments ± SEM
Outline: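 Recombinant human thrombin hydrolysed acetylated, amidated FXIII (28–41) activation peptides with V, L, F, W or Y at position 34 (final 75–2500 µM). Reactions ran at 25 °C in 50 mM H3PO4, 100 mM NaCl, 0.1% PEG, pH 7.4, with 6 nM–1 µM thrombin, and kept <17% hydrolysis in 30 min. Timed aliquots were quenched with 12.5% H3PO4. The (28–37) product was quantified by C18 RP-HPLC against calibration curves, giving initial velocities. These were fit to V = Vmax/(1 + Km/[S]), and kcat came from thrombin concentration. Runs were in triplicate.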

[9] = target: T2, human recombinant thrombin L99A; assay: HPLC-based kinetic assay of FXIII AP hydrolysis, L99A thrombin; type: biochemical; conditions: L99A IIa, HPLC assay, pH 7.4, 25 °C, average of at least three independent experiments ± SEM
Outline: (§1)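 Synthetic Ac-/-NH2 FXIII (28–41) AP peptides (V34, L34, F34, W34, Y34) were used at 75–2500 µM final in 50 mM H3PO4, 100 mM NaCl, 0.1% PEG, pH 7.4, 25 °C. Recombinant human thrombin (6 nM–1 µM) started the reaction; aliquots were quenched with 12.5% H3PO4, keeping hydrolysis below 17% in 30 min. The (28–37) product was quantified by RP-HPLC against calibration curves. Initial velocities were fitted to V = Vmax/(1+Km/[S]), kcat taken from thrombin concentration, in triplicate.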

[10] = target: T3, human recombinant thrombin I174A; assay: HPLC-based kinetic assay of FXIII AP hydrolysis, I174A thrombin; type: biochemical; conditions: for kcat/Km / Km / kcat: I174A IIa, HPLC assay, pH 7.4, 25 °C, average of at least three independent experiments ± SEM; for Km / kcat: SEM
Outline: as §1

[11] = system: WT recombinant human thrombin; assay: Gel electrophoresis; type: biochemical; conditions: 1 µM FXIII variant, 30 nM thrombin, 37°C
Outline: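 Full-length FXIII-A V34X variants were expressed GST-tagged in E. coli BL21(DE3) Gold by auto-induction, then freed from the tag by on-column PreScission digestion. 1 µM variant was incubated with 30 nM WT recombinant human thrombin at 37°C. Aliquots were taken at 1–30 min, quenched with 6 µM PPACK plus reducing buffer, and frozen at −80°C. Samples ran on 8% SDS-PAGE with Coomassie stain; densitometry followed the 83 kDa intact and 79 kDa cleaved bands.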

| Molecule | Km [1] [µM] | kcat [1] [s⁻¹] | kcat/Km [1] [M⁻¹ s⁻¹] | Km [2] [µM] | kcat [2] [s⁻¹] | kcat/Km [2] [M⁻¹ s⁻¹] | Km [3] [µM] | kcat [3] [s⁻¹] | kcat/Km [3] [M⁻¹ s⁻¹] | fold decrease in kcat relative to WT thrombin [3] [fold] | Km [4] [µM] | kcat [4] [s⁻¹] | kcat/Km [4] [M⁻¹ s⁻¹] | fold decrease in kcat relative to WT thrombin ([4]; L99A thrombin) | Km [6] [µM] | kcat [6] [s⁻¹] | kcat/Km [6] [M⁻¹ s⁻¹] | Km [7] [µM] | kcat [7] [s⁻¹] | kcat/Km [7] [M⁻¹ s⁻¹] | other results |
| --- | --- | --- | --- | --- | --- | --- | --- | --- | --- | --- | --- | --- | --- | --- | --- | --- | --- | --- | --- | --- | --- |
| Ac-TVELQGLVPRGVNL-NH2 [FXIII (28–41) L34 AP] | 315 ± 42 | 22.9 ± 0.003 | 73000 ± 1200 | 1000 ± 201 | 5.07 ± 0.021 | 5100 ± 1000 | 696 ± 116 | 0.37 ± 0.012 | 530 ± 120 | 54 to 61 | 1930 ± 354 | 5.94 ± 0.02 | 3100 ± 200 | 3–4 fold | 3620 ± 470 | 5.31 ± 0.002 | 1500 ± 200 | 142 ± 28 | 0.052 ± 0.003 | 370 ± 100 | fold increase in Km relative to WT thrombin [3]: 2 fold; fold advantage in kcat/Km relative to V34 ([4]; L99A thrombin): 7 fold; Km [5]: 1110 ± 247 µM; kcat [5]: 10.2 ± 0.04 s⁻¹; kcat/Km [5]: 9100 ± 2000 M⁻¹ s⁻¹; fold decrease in kcat relative to WT thrombin ([5]; I174A thrombin): 2 fold; fold decrease in Km relative to WT thrombin [7]: 2 fold |
| Ac-TVELQGVVPRGVNL-NH2 [FXIII (28–41) V34 AP] | 298 ± 42 | 2.57 ± 0.005 | 8600 ± 1000 | 1380 ± 422 | 0.86 ± 0.046 | 630 ± 190 | 678 ± 120 | 0.048 ± 0.0032 | 71 ± 13 | 54 to 61 | 2070 ± 414 | 0.89 ± 0.07 | 430 ± 100 | 3–4 fold | 2370 ± 372 | 5.53 ± 0.017 | 2300 ± 700 | 745 ± 98 | 0.117 ± 0.008 | 160 ± 20 | fold increase in Km relative to WT thrombin [3]: 2 fold; Km [5]: 204 ± 36 µM; kcat [5]: 5.37 ± 0.01 s⁻¹; kcat/Km [5]: 26000 ± 100 M⁻¹ s⁻¹; fold increase in kcat relative to WT thrombin ([5]; I174A thrombin): 2 fold; fold reduction of kcat/Km relative to WT thrombin ([6]; W215A thrombin): 4 fold |
| Ac-TVELQGYVPRGVNL-NH2 [FXIII (28–41) Y34 AP] | – | – | – | – | – | – | – | – | – | – | – | – | – | – | – | – | – | – | – | – | kcat/Km [8]: 4600 ± 900 M⁻¹ s⁻¹; Km ([8]; SEM): 484 ± 88 µM; kcat ([8]; SEM): 2.23 ± 0.18 s⁻¹; kcat/Km [9]: 39000 ± 9800 M⁻¹ s⁻¹; Km ([9]; SEM): 347 ± 80 µM; kcat ([9]; SEM): 13.5 ± 1.4 s⁻¹; kcat/Km [10]: 3300 ± 2000 M⁻¹ s⁻¹; Km [10]: 349 ± 120 µM; kcat [10]: 1.17 ± 0.16 s⁻¹; fold decrease in Km relative to WT thrombin ([10]; I174A thrombin, current work): 1.4 fold; fold decrease in kcat relative to WT thrombin ([10]; I174A thrombin, current work): 2 fold |
| Ac-TVELQGFVPRGVNL- NH2 [FXIII (28–41) F34 AP] | 442 ± 93 | 6.27 ± 0.54 | 14000 ± 3000 | 435 ± 98 | 1.46 ± 0.15 | 3400 ± 800 | – | – | – | – | 570 ± 125 | 2.71 ± 0.3 | 4800 ± 120 | 2 fold | 437 ± 81 | 1.97 ± 0.14 | 4500 ± 900 | 190 ± 43 | 0.07 ± 0.007 | 360 ± 80 | kcat/Km [10]: 6600 ± 690 M⁻¹ s⁻¹; Km [10]: 920 ± 88 µM; kcat [10]: 6.08 ± 0.25 s⁻¹; fold decrease in kcat relative to WT thrombin ([6]; W215A thrombin): 3 fold; fold reduction of kcat/Km relative to WT thrombin ([6]; W215A thrombin): 3 fold; fold decrease in Km relative to WT thrombin [7]: 2 fold |
| B1 | – | – | – | – | – | – | – | – | – | – | – | – | – | – | – | – | – | – | – | – | time at which cleavage started to be visible ([11]; SDS-PAGE): 2 min; cleavage of full-length FXIII by thrombin at 10 min ([11]; SDS-PAGE densitometry): 50%; time to full cleavage of full-length FXIII ([11]; SDS-PAGE densitometry): ~30 min |
